Test results reported in ChEMBL document CHEMBL1156146 (Bioorg Med Chem Lett, 2009).
Active and inactive are the calls of the source. The calls are words filed in the database; no cut-off is given here.

Legend:
[1] = target: T1, Prostaglandin G/H synthase 2 (Homo sapiens, UniProt P35354); experiment: Inhibition of human recombinant COX-2 by enzyme immuno assay
T1 sequence (P35354 whole entry): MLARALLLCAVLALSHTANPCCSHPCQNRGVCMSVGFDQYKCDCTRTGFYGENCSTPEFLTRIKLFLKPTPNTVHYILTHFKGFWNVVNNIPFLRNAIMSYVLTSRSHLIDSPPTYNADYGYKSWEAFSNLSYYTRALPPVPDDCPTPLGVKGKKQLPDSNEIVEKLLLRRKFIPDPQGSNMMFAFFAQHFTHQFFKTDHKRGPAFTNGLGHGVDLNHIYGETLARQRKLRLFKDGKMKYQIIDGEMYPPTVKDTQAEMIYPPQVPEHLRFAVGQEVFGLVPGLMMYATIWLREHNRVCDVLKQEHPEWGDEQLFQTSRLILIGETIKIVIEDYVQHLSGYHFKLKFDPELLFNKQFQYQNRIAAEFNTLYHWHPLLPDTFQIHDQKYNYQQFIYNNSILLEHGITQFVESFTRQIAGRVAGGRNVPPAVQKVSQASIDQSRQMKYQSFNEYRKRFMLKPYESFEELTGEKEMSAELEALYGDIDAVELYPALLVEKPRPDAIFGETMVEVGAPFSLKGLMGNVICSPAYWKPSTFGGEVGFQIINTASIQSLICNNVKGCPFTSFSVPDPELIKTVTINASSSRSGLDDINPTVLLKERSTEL

5-lipoxygenase = target: T2, 5-lipoxygenase (Solanum tuberosum, UniProt O49150); experiment: Inhibition of potato 5-LOX after 5 mins by enzyme immuno assay
T2 sequence (O49150 whole entry): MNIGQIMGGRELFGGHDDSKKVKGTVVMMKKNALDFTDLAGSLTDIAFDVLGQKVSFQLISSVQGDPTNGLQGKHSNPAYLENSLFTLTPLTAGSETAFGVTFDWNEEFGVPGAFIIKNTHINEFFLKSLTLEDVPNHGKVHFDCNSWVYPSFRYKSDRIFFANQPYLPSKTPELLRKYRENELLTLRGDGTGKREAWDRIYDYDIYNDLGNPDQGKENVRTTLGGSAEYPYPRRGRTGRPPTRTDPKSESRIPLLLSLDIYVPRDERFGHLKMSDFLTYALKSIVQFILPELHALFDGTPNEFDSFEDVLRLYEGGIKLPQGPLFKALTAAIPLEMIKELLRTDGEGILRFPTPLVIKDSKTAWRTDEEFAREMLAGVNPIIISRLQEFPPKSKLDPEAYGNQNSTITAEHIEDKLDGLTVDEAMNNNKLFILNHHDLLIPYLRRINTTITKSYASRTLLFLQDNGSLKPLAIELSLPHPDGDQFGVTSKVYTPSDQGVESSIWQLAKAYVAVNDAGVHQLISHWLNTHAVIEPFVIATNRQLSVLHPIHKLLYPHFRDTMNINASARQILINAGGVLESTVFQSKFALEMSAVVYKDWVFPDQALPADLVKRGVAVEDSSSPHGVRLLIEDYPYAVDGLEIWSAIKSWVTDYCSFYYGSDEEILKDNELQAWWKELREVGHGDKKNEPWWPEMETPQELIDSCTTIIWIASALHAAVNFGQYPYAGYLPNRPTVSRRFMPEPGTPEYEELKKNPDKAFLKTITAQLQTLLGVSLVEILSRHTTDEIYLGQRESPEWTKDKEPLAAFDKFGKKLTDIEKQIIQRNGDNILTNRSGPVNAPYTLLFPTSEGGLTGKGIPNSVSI
Summary of the method: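 Potato 5-LOX inhibition measured with a LOX assay kit. IC50 is the mean of two determinations, deviation from the mean <10%.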

Rattus norvegicus [2] = experiment: Antiinflammatory activity against assessed as inhibition of carrageenan-induced foot paw edema in po dosed rat after 3 hrs; type: functional
Summary of the method: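 Oral dosing; edema induced by carrageenan in rat paw and measured 3 h after administration. ED50 (µmol/kg) derived from the dose–response.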

[3] = target: Prostaglandin G/H synthase 1 (Ovis aries) (UniProt P05979); experiment: Inhibition of ovine COX-1 by enzyme immuno assay
[4] = Selectivity index, ratio of IC50 for ovine COX-1 to IC50 for human recombinant COX-2
Rattus norvegicus [5] = experiment: Ratio of compound ED50 to aspirin ED50 for inhibition of carrageenan-induced foot paw edema in po dosed rat after 3 hrs; type: functional
Rattus norvegicus [6] = experiment: Gastrointestinal toxicity in rat assessed ulcer index at 1.38 mmol/kg, po after 6 hrs relative to aspirin; type: organism-based; settings: in vivo
Summary of the method: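 Rats fasted 24 h (water allowed) and dosed orally at 1.38 mmol/kg as a suspension in 1% methylcellulose. Killed 6 h later; stomachs opened along greater curvature, rinsed, and lesions measured by magnifier. Lesions up to 1 mm rated 1, 1–2 mm rated 2, >2 mm rated by length in mm. UI is summed lesion length per stomach averaged over n = 4; mean ± SEM.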

Rattus norvegicus [7] = experiment: Ratio of compound ED50 to ibuprofen ED50 for inhibition of carrageenan-induced foot paw edema in po dosed rat after 3 hrs; type: functional
Summary of the method: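 Carrageenan-induced paw edema in rats, test compound given orally. […] The ratio compares the compound ED50 with the ibuprofen ED50 from this model.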

Compound	IC50 [1] [µM]	IC50 (5-lipoxygenase) [µM]	IC50 [3] [µM]	Ratio IC50 [4]	ED50 (Rattus norvegicus [2])	Ratio ED50 (Rattus norvegicus [5])	UI (Rattus norvegicus [6])	Ratio ED50 (Rattus norvegicus [7])
CC(=O)NS(=O)(=O)c1ccc(-c2ccn(C(F)F)c(=O)c2)cc1C(=O)O	17.6	0.32	> 100	> 5	inactive	–	–	–
O=C(O)c1cc(-c2ccc(F)cc2F)ccc1O [DIFLUNISAL]	–	–	–	–	68 µmol/kg	–	–	–
O=C(O)/C=C/c1ccc(O)c(O)c1 [CAFFEIC ACID]	–	4	–	–	–	–	–	–
CC(=O)Oc1ccccc1C(=O)O [ASPIRIN]	–	–	–	–	716 µmol/kg	–	57.4	–

More lines, main results first:

IC50 [1] [µM]	IC50 (5-lipoxygenase) [µM]	IC50 [3] [µM]	Ratio IC50 [4]	Compound	ED50 (Rattus norvegicus [2])	Ratio ED50 (Rattus norvegicus [5])	UI (Rattus norvegicus [6])	Ratio ED50 (Rattus norvegicus [7])
4.4	4.7	> 100	> 22	O=C(O)c1ccc(-c2ccn(C(F)F)c(=O)c2)cc1O	497 µmol/kg	1.4	0	–
0.98	0.37	15.4	> 15	O=C(O)c1cc(-c2ccn(C(F)F)c(=O)c2)ccc1O	434 µmol/kg	1.6	0	–
2.6	0.28	> 100	> 38	CC(=O)NS(=O)(=O)c1cc(-c2ccn(C(F)F)c(=O)c2)ccc1C(=O)O	258 µmol/kg	2.8	–	1.3
